Test results: ChEMBL document CHEMBL4364242, “Novel cationic bis(acylhydrazones) as modulators of Epstein-Barr virus immune evasion acting through disruption of interaction between nucleolin and G-quadruplexes of EBNA1 mRNA” (Eur J Med Chem, 2019)
Calls of active or inactive are those of the source. The calls are words filed in the database; no cut-off is given here.

Legend:
[1] = tested on: human gammaherpesvirus 4; experiment: Binding affinity to EBNA1 G4-quadruplex in human H1299 cells assessed as EB virus EBNA1 expression at 10 uM incubated for 40 hrs by western blot analysis; assay type: cell-based
Summary of the method: (§1)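 H1299 cells in RPMI-1640 with 10% FBS at 37 °C, 5% CO2, transiently transfected with EBNA1 or EBNA1ΔGAr constructs, then treated with 10 μM compound (DMSO vehicle) for 40 h. Lysates taken 48 h post-transfection and western blotted with anti-EBNA1 (OT1X). Levels normalized to GAPDH; at least three repeats.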

[2] = tested on: NCI-H1299; experiment: Effect on OVA expression in human H1299 cells at 10 uM incubated for 40 hrs by western blot analysis; assay type: functional; parameters: unit not given here
Summary of the method: (§2)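 OVA or 235GAr-OVA constructs transiently transfected into H1299 cells, followed by 40 h exposure to 10 μM compound or DMSO. Whole-cell lysates immunoblotted with rabbit anti-OVA; signal normalized to GAPDH. Experiments repeated at least three times.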

[3] = tested on: human gammaherpesvirus 4; experiment: Binding affinity to EBNA1 G4-quadruplex in human H1299 cells assessed as EB virus EBNA1 deleted GAr expression at 10 uM incubated for 40 hrs by western blot analysis; assay type: cell-based; summary of the method: as §1
[4] = Displacement of TO from EB virus g4-EBNA1 mRNA measured after 5 mins by FID assay; parameters: species or system human gammaherpesvirus 4
Summary of the method: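 g4-EBNA1 RNA annealed 95 °C 5 min in K100 buffer (10 mM KAsO2Me2, 100 mM KCl, 1 mM EDTA, 1% DMSO), then mixed with TO; final 0.25 μM RNA and 0.5 μM TO, ligand 0–2.5 μM. Fluorescence read after 5 min shaking (485/520 nm), in duplicate. Displacement = 100×(1−F/F0); DC50 interpolated from the curve.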

[5] = tested on: NCI-H1299; experiment: Effect on 235Gar-OVA expression in human H1299 cells at 10 uM incubated for 40 hrs by western blot analysis; assay type: functional; parameters: unit not given here; summary of the method: as §2
[6] = tested on: human gammaherpesvirus 4; experiment: Binding affinity to EB virus F-g4-EBNA1 mRNA assessed as increase in melting temperature at 1 uM by fluorescence method
[7] = species: Homo sapiens; experiment: Binding affinity to […] assessed as increase in melting temperature at 1 uM by fluorescence method
Summary of the method: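 F-25TAG-T telomeric DNA (5'-FAM/3'-TAMRA) melted with 1 μM ligand in K-100 buffer (10 mM LiAsO2Me2, 100 mM KCl, pH 7.3). Heating 25–95 °C at 0.5 °C/min. ΔTm derived from first-derivative Tm maxima relative to the no-ligand run.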

[8] = Binding affinity to […] (unknown origin) assessed as increase in melting temperature at 1 uM by fluorescence method
Summary of the method: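 Labeled F-myc22-T DNA (5'-FAM/3'-TAMRA) melted with 1 μM ligand in K-1 buffer (10 mM LiAsO2Me2, 1 mM KCl, 99 mM LiCl, pH 7.3). Ramp 0.5 °C/min from 25 to 95 °C. Tm taken from first-derivative maxima and ΔTm calculated versus ligand-free control.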

[9] = tested on: NCI-H1299; experiment: Cytotoxicity against 235Gar-OVA-over expressing human H1299 cells at 10 uM incubated for 40 hrs; assay type: cell-based; details: nci-h1299, 40 h
[10] = tested on: NCI-H1299; experiment: Cytotoxicity against OVA-over expressing human H1299 cells at 10 uM incubated for 40 hrs; assay type: cell-based; details: nci-h1299, 40 h
[11] = Inhibition of recombinant NCL (unknown origin)/EB virusG4-EBNA1 mRNA interaction at 10 uM by RNA pull-down assay
Summary of the method: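 Biotin-TEG RNA (g4-EBNA1 or non-G4 GM) folded in 10 mM Tris pH 7.5, 100 mM KCl, 0.1 mM EDTA (95 °C 5 min, cooled 2 °C/min), then bound to blocked streptavidin beads. 200 ng recombinant NCL added for 90 min at room temperature with 10 μM compound or DMSO. Beads washed up to 800 mM KCl; eluates western-blotted for NCL.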

## C[n+]1ccc(/C=N/NC(=O)c2cccc(C(=O)N/N=C/c3cc[n+](C)cc3)n2)cc1.[I-].[I-]
[1]
  Activity: inactive
[2]
  Activity: 93
[3]
  Activity: inactive
[4]
  IC50: 2320 nM
[5]
  Activity: 106
[6]
  ΔTm: < 10 °C

## CC[n+]1cccc2cc(/C=N/NC(=O)c3cccc(C(=O)N/N=C/c4ccc5c(ccc[n+]5CC)c4)n3)ccc21.[I-].[I-]
[7]
  ΔTm: 15 to 30 °C
[8]
  ΔTm: 15 to 30 °C
[1]
  Activity: inactive
[2]
  Activity: 98
[3]
  Activity: inactive
[4]
  IC50: 740 nM
[5]
  Activity: 86
[6]
  Activity: Active

## C[n+]1ccc(/C=N/NC(=O)c2ccc3ccc(C(=O)N/N=C/c4cc[n+](C)cc4)nc3n2)cc1.[I-].[I-]
[1]
  Activity: inactive
[2]
  Activity: 99
[3]
  Activity: inactive
[4]
  IC50: 930 nM
[5]
  Activity: 112
[6]
  ΔTm: < 10 °C

## O=C(N/N=C/c1ccc2c(ccc[n+]2Cc2ccccc2)c1)c1ccc2ccc3ccc(C(=O)N/N=C/c4ccc5c(ccc[n+]5Cc5ccccc5)c4)nc3c2n1.[Br-].[Br-]
[7]
  ΔTm: 15 to 30 °C
[8]
  ΔTm: 15 to 30 °C
[1]
  Activity: inactive
[2]
  Activity: 94
[3]
  Activity: inactive
[4]
  IC50: 650 nM
[5]
  Activity: 111
[6]
  ΔTm: 20 to 30 °C

## C[n+]1ccc(/C=N/NC(=O)c2ccc3ccc4ccc(C(=O)N/N=C/c5cc[n+](C)cc5)nc4c3n2)cc1.[I-].[I-]
[7]
  ΔTm: 15 to 30 °C
[8]
  ΔTm: 15 to 30 °C
[1]
  Activity: Active
[2]
  Activity: 76
[3]
  Activity: Active
[4]
  IC50: 320 nM
[5]
  Activity: 78
[6]
  ΔTm: 10 to 20 °C

## CC[n+]1cccc2cc(/C=N/NC(=O)c3ccc4ccc(C(=O)N/N=C/c5ccc6c(ccc[n+]6CC)c5)nc4n3)ccc21.[I-].[I-]
[7]
  ΔTm: 15 to 30 °C
[8]
  ΔTm: 15 to 30 °C
[1]
  Activity: inactive
[2]
  Activity: 111
[3]
  Activity: inactive
[4]
  IC50: 800 nM
[5]
  Activity: 82
[6]
  Activity: Active

## CC[n+]1cccc2cc(/C=N/NC(=O)c3ccc4ccc5ccc(C(=O)N/N=C/c6ccc7c(ccc[n+]7CC)c6)nc5c4n3)ccc21.[I-].[I-]
[7]
  ΔTm: 15 to 30 °C
[8]
  ΔTm: 15 to 30 °C
[1]
  Activity: inactive
[2]
  Activity: 96
[3]
  Activity: inactive
[4]
  IC50: 590 nM
[5]
  Activity: 80
[6]
  ΔTm: 20 to 30 °C

## CC[n+]1cccc2cc(/C=N/NC(=O)c3cc(C(=O)N/N=C/c4ccc5c(ccc[n+]5CC)c4)ncn3)ccc21.[I-].[I-]
[1]
  Activity: Active
[9]
  Activity: Toxic
[2]
  Activity: 47
[3]
  Activity: Active
[4]
  IC50: > 2500 nM
[10]
  Activity: Toxic
[5]
  Activity: 48

## C[n+]1cc(NC(=O)c2ccc3ccc4ccc(C(=O)Nc5cc6ccccc6[n+](C)c5)nc4c3n2)cc2ccccc21
[7]
  ΔTm: > 35 °C
[8]
  ΔTm: > 35 °C
[11]
  fold change (FC): 2
[4]
  IC50: 310 nM
[6]
  ΔTm: 30 °C

## O=C(N/N=C/c1ccc2c(ccc[n+]2Cc2ccccc2)c1)c1ccc2ccc(C(=O)N/N=C/c3ccc4c(ccc[n+]4Cc4ccccc4)c3)nc2n1.[Br-].[Br-]
[7]
  ΔTm: 15 to 30 °C
[8]
  ΔTm: 15 to 30 °C
[1]
  Activity: inactive
[2]
  Activity: 108
[3]
  Activity: inactive
[4]
  IC50: 1090 nM
[5]
  Activity: 104
[6]
  Activity: Active

## C[n+]1ccc(/C=N/NC(=O)c2cc(C(=O)N/N=C/c3cc[n+](C)cc3)ncn2)cc1.[I-].[I-]
[1]
  Activity: inactive
[2]
  Activity: 92
[3]
  Activity: inactive
[4]
  IC50: > 2500 nM
[5]
  Activity: 80

## C[n+]1ccc(C=NNC(=O)c2ccc3ccc4ccc(C(=O)NN=Cc5cc[n+](C)cc5)nc4c3n2)cc1.[I-].[I-]
[9]
  Activity: Toxic
[10]
  Activity: Toxic

## O=C(N/N=C/c1cc[n+](Cc2ccccc2)c2ccccc12)c1ccc2ccc(C(=O)N/N=C/c3cc[n+](Cc4ccccc4)c4ccccc34)nc2n1.[Br-].[Br-]
[7]
  ΔTm: 15 to 30 °C
[8]
  ΔTm: 15 to 30 °C
[1]
  Activity: inactive
[2]
  Activity: 93
[3]
  Activity: inactive
[4]
  IC50: 710 nM
[5]
  Activity: 106
[6]
  Activity: Active

## O=C(N/N=C/c1ccc2c(ccc[n+]2Cc2ccccc2)c1)c1cc(C(=O)N/N=C/c2ccc3c(ccc[n+]3Cc3ccccc3)c2)ncn1.[Br-].[Br-]
[1]
  Activity: Active
[2]
  Activity: 137
[3]
  Activity: Active
[4]
  IC50: > 2500 nM
[5]
  Activity: 139

## C[n+]1ccc(/C=N/NC(=O)c2ccc3ccc(C(=O)N/N=C/c4cc[n+](C)c5ccccc45)nc3n2)c2ccccc21.[I-].[I-]
[7]
  ΔTm: 15 to 30 °C
[8]
  ΔTm: 15 to 30 °C
[1]
  Activity: inactive
[2]
  Activity: 100
[3]
  Activity: inactive
[4]
  IC50: 610 nM
[5]
  Activity: 95
[6]
  Activity: Active

## O=C(N/N=C/c1cc[n+](Cc2ccccc2)c2ccccc12)c1cc(C(=O)N/N=C/c2cc[n+](Cc3ccccc3)c3ccccc23)ncn1.[Br-].[Br-]
[1]
  Activity: inactive
[2]
  Activity: 106
[3]
  Activity: inactive
[4]
  IC50: 1240 nM
[5]
  Activity: 108

## C[n+]1ccc(/C=N/NC(=O)c2cc(C(=O)N/N=C/c3cc[n+](C)c4ccccc34)ncn2)c2ccccc21.[I-].[I-]
[1]
  Activity: inactive
[2]
  Activity: 103
[3]
  Activity: inactive
[4]
  IC50: 740 nM
[5]
  Activity: 89

## O=C(N/N=C/c1ccc2c(ccc[n+]2Cc2ccccc2)c1)c1cccc(C(=O)N/N=C/c2ccc3c(ccc[n+]3Cc3ccccc3)c2)n1.[Br-].[Br-]
[7]
  ΔTm: 15 to 30 °C
[8]
  ΔTm: 15 to 30 °C
[1]
  Activity: Active
[9]
  Activity: Toxic
[2]
  Activity: 70
[3]
  Activity: Active
[4]
  IC50: 720 nM
[10]
  Activity: Toxic
[5]
  Activity: 58
[6]
  Activity: Active

## O=C(N/N=C/c1cc[n+](Cc2ccccc2)c2ccccc12)c1ccc2ccc3ccc(C(=O)N/N=C/c4cc[n+](Cc5ccccc5)c5ccccc45)nc3c2n1.[Br-].[Br-]
[7]
  ΔTm: 15 to 30 °C
[8]
  ΔTm: 15 to 30 °C
[1]
  Activity: inactive
[2]
  Activity: 114
[3]
  Activity: inactive
[4]
  IC50: 340 nM
[5]
  Activity: 96
[6]
  ΔTm: 20 to 30 °C

## O=C(N/N=C/c1cc[n+](Cc2ccccc2)c2ccccc12)c1cccc(C(=O)N/N=C/c2cc[n+](Cc3ccccc3)c3ccccc23)n1.[Br-].[Br-]
[7]
  ΔTm: 15 to 30 °C
[8]
  ΔTm: 15 to 30 °C
[1]
  Activity: Active
[2]
  Activity: 149
[3]
  Activity: Active
[4]
  IC50: 390 nM
[5]
  Activity: 134
[6]
  Activity: Active
